Compound activity deposited in PubChem by several laboratories.
Hits are enriched below; roughly 1.7% of the tested compounds scored in any of these assays.
PolyA inh = polyadenylation inhibitors in yeast reporter cells, primary screen, luminescence, S. cerevisiae; S. cerevisiae SKY197-pL101 polyadenylation reporter, beta-gal luminescence; efflux-impaired pdr1/pdr3 knockout yeast; score 100 = 6 SD above DMSO; activity score, % at 12 µM; hit rate 0.02% among 300,000; AID 1875, 2009;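 active = lowest replicate activity score at least 50, where 100 means six control SD above control mean; inconclusive = lowest score under 50 but half or more replicates reach 50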;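 note: yeast exposed to compound for 9 h at 30 °C; higher score means more reporter readthrough which indicates perturbed polyadenylation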
proCasp7 act = procaspase-7 activators, primary screen, counter-screen for procaspase-3 activator project, biochemical, absorbance, HTS, human; recombinant procaspase-7, Ac-DEVD-pNA absorbance 405 nm; D23A/D198A/D206A triple mutant, cannot self-cleave; scale: DMSO 0, 5 µM enzyme 100; activation, % at 8.5 µM; hit rate 0.093% among 330,000; AID 463210, 2010;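 active = percent activation above the screen-wide mean plus 3 SD, cut at about 25% in these data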
Target sequence (P55210 whole entry D23A/D198A/D206A): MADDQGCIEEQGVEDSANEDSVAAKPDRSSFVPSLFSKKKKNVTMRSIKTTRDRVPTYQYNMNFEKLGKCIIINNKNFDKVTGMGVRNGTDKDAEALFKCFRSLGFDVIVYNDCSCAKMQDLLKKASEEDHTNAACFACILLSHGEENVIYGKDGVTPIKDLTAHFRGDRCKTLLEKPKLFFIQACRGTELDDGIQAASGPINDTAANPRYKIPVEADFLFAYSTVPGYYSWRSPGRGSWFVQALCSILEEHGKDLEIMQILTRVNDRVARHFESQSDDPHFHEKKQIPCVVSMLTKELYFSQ
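Assay system – Uncleavable procaspase-7 mutant enzyme · Quantity – 2 µM procaspase-7 mutant as dispensed · Times – 1 h preincubation, 2 h reaction · Dosing – single nominal 8.5 µM compound dose, 0.8% DMSO final · Buffer or medium – Zinc-free 50 mM HEPES buffer, pH 7.4, with NaCl and Triton X-100 · Detection – Epi-absorbance of released pNA at 405 nm, two timepoints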
procasp3 activ = activators of human procaspase-3 D3A mutant, primary screen, biochemical, absorbance, PC-3 D3A mutant, single concentration. hit rate 0.11% among 330,000. Caspase-3 (Homo sapiens), P42574. AID 463141, 2010. activation, % at 8.5 µM. recombinant procaspase-3 D3A, Ac-DEVD-pNA absorbance 405 nm;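 active = activation above the mean of all tested compounds plus 3 SD, cut at about 21% in these data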;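 note: 0% = DMSO alone and 100% = DMSO wells spiked with extra 5 µM PC-3 D3A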
Target sequence (P42574 whole entry D9A/D28A/D175A): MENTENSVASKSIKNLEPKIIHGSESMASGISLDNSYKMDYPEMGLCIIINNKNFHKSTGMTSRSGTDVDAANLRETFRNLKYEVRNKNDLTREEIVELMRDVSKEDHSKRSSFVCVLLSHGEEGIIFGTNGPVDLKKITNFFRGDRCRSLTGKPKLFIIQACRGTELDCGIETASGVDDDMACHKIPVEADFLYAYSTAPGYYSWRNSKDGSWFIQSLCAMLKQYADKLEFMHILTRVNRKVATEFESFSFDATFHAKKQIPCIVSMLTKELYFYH
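Technique: 405 nm absorbance of p-nitroaniline, reads at 0 and 120 min; Test system: Procaspase-3 D3A mutant; Incubation: 1 h enzyme-compound preincubation, then 2 h substrate reaction, 25 °C; Repeats: singlicate, each compound tested once; Benchmarks: low control DMSO wells, high control DMSO plus 5 µM PC-3 D3A.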
VIM-2 inhibitor = VIM-2 metallo-beta-lactamase inhibitors, primary screen, biochemical, epi-absorbance readout, Pseudomonas aeruginosa enzyme; purified VIM-2, nitrocefin hydrolysis, epi-absorbance fluorescence; inhibition, % at 5.6 µM; hit rate 0.89% among 290,000;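 active = inhibition above the mean of all tested compounds plus 3 SD, cutoff set per screening run, cut at about 7.5% in these data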;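 note: red hydrolysis product quenches plate fluorescence so inhibitors raise well fluorescence; 0% = enzyme with DMSO and 100% = DMSO without enzyme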
Neddyl block = inhibitors of cullin neddylation, primary screen, biochemical, TR-FRET, uHTS, NAE and Ubc12; NEDD8-conjugating enzyme Ubc12 (Homo sapiens) + NEDD8-activating enzyme E1 regulatory …; calls only at 25 µM; hit rate 0.58% among 360,000; AID 651699, 2012; in the data active = inhibition above about 36%
IMP-1 inhibitor = IMP-1 metallo-beta-lactamase inhibitors, primary screen, biochemical, epi-absorbance readout, Pseudomonas aeruginosa enzyme. inhibition, % at 5.6 µM. metallo-beta-lactamase IMP-1 (Pseudomonas aeruginosa). purified IMP-1, nitrocefin hydrolysis, epi-absorbance fluorescence. hit rate 0.45% among 290,000;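 active = inhibition above the mean plus 3 SD of all compounds in the same screening run, cut at about 4.5% in these data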;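 note: 0% = IMP-1 with DMSO and 100% = DMSO wells lacking enzyme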
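assay system = purified recombinant IMP-1 metallo-beta-lactamase enzyme | schedule = 15 min preincubation plus 25 min reaction at 25 °C | signal = Epi-absorbance fluorescence, 480 nm excitation, 530 nm emission | read-out basis = percent inhibition from optical density relative to buffer-blank wells | controls = IMP-1 with DMSO as 0%, enzyme-free DMSO as 100%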
Neddyl inh conf = blockade of NEDD8 conjugation to cullin – biochemical, TR-FRET, single concentration, confirmation; shares compounds with Neddyl block; TR-FRET cullin neddylation biochemical assay; calls only at 25 µM; hit rate 13% among 1,800; in the data active = inhibition above about 40%;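 note: neddylation substrate is the cullin 1 ring ligase complex with SKP2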
Starred values were filed as active, the others as inactive; i = inactive; ? = inconclusive; / = no result given; + = active, no number.

SMILES	PolyA inh	proCasp7 act	procasp3 activ	VIM-2 inhibitor	Neddyl block	IMP-1 inhibitor	Neddyl inh conf
CN1c2ccccc2C(O)=C(C(=S)Nc2ccc(F)c(Cl)c2)S1(=O)=O	-13	-8	-12	0	+	0	i
Cc1cc(NC(=O)NC(=O)c2ccccc2)no1	12	-3	8	-1	i	-4	/
COc1ccc2nc(NC(=O)c3c(C)noc3C)sc2c1	/	6	-9	/	+	/	i
Cc1nc2ccccc2c2oc(C(=O)N3CCc4ccccc4C3)cc12	1	-10	7	4	i	-4	/
O=C(O)c1ccc(Nc2cc(Cl)c3nonc3c2[N+](=O)[O-])cc1	24	-5	-13	0	i	-3	/
CCC/C(=C1/c2ccccc2C(=O)N1c1ccccc1)c1ccc2[nH]ccc2c1	/	20	3	/	+	/	i
CCc1ccc(C2C(C#N)=C(N)Oc3cc(N)ccc32)cc1 (stereo unspecified)	-3	-19	-16	-2	+	-2	i
COc1ccc2oc(C(=O)OCC(=O)NCc3ccc(OC)c(OC)c3)c(C)c2c1	/	/	/	/	+	/	i
O=C(COC(=O)c1ccccc1Br)NCCC1=CCCCC1	-13	7	10	-2	i	-3	/
O=C(COc1cc2oc(=O)c3c(c2cc1Cl)CCC3)Nc1cccnc1	8	12	2	-1	i	-4	/
CCOC(=O)c1c(CN(C)C)n(-c2ccccc2)c2cc(Br)c(OC)cc12	-23	5	5	4	i	-3	/
COCc1ccc(CN2CCc3c([nH]c4ccccc34)C2CC(C)C)o1 (stereo unspecified)	-1	-6	9	0	+	0	i
O=C(C1CCCN(S(=O)(=O)c2cccc3nonc23)C1)N1CCN(c2ccccc2Cl)CC1 (stereo unspecified)	1	-3	-1	-2	i	-2	/
CN(C)C(=O)c1c(-c2ccccc2)oc2ccc(O)cc12	17	-11	0	-2	+	-4	i
O=C(Nc1cc2c3c(c1)C1CCCC1CN3CC1CCCC21)c1ccccc1 (stereo unspecified)	4	2	1	2	+	-2	i
O=c1c2ccccc2nc2ccc(NCc3ccco3)nn12	10	-2	-14	1	+	1	i
CC(C)NC(=O)CC(=O)N/N=C/c1ccccc1F	2	5	0	-11	i	-3	/
OCC[C@@H]1C[C@@H](O)[C@H](O)[C@@]2(OCc3ccccc32)O1	1	5	12	-2	i	0	/
Cc1ccc(-c2nn(-c3ccccc3)cc2C2CC(c3cccs3)=NN2C(=O)CCC(=O)O)cc1 (stereo unspecified)	-4	-31	-3	-1	+	-4	i
CC(C)Cn1c(N)c(C(=O)CSc2ccccc2)c(=O)n(C)c1=O	11	-5	-15	-2	i	-3	/
O=C(NN1C(=O)c2ccccc2NC1c1cccnc1)c1ccccc1 (stereo unspecified)	10	3	-10	-2	+	-2	i
CN(C)c1cccc(C(=O)NCCCSc2ccccc2)c1	2	0	7	0	+	-1	/
CCCOc1cccc(C2C(C(=O)c3cc4ccccc4o3)=C(O)C(=O)N2c2cc(C)on2)c1 (stereo unspecified)	20	-15	-8	-1	+	0	i
O=C1NC(c2ccccc2)=C(c2ccc3ccccc3n2)C(c2ccccc2)N1 (stereo unspecified)	15	0	-4	-5	+	-2	i
CN(C)C1CCN(Cc2cc(COCc3ccccc3)c3cccnc3c2O)C1 (stereo unspecified)	/	-9	3	/	i	/	/
SMILES	PolyA inh	proCasp7 act	procasp3 activ	VIM-2 inhibitor	Neddyl block	IMP-1 inhibitor	Neddyl inh conf
Cc1cc(-c2ccc(Cl)cc2)oc(=O)c1NC(=O)c1ccccc1	-1	5	-13	-3	i	-3	/
O=C(Nc1ccccc1)C(=O)Nc1cccnc1	1	13	-2	-1	i	-2	/
COc1cccc2c1cc1c(=O)n(CC(=O)NCCCN3CCCCC3)nc(C)n12	11	1	3	9.2*	/	-2	/
CC1CC(C)CN(C(=O)COC(=O)c2cc([N+](=O)[O-])ccc2N2CCOCC2)C1 (stereo unspecified)	16	-27	2	/	i	/	/
COc1cc(/C=N/NC(=O)c2nnn(-c3nonc3N)c2C(C)C)ccc1OCc1ccccc1	-3	-16	4	0	+	0	i
Cc1cc(NS(=O)(=O)c2ccc(NC(=O)/C=C/c3ccc(Br)cc3)cc2)no1	3	0	2	0	i	-1	/
CC(C)C(c1nnnn1Cc1ccco1)N1CCC(C(N)=O)CC1 (stereo unspecified)	1	-23	-18	-5	i	-5	/
Nc1ccccc1-n1cccc1	27	-9	-12	-2	+	0	i
CCc1ccccc1NC(=O)NNC(=O)c1ccc2ccccc2c1O	4	2	-1	-3	+	-1	i
COCCNC(=O)[C@H](C)[C@H]1C[C@]1(C)[C@H](NC(=O)OCc1ccccc1)c1ccccc1	6	-3	4	-1	i	-4	/
CC(=O)N/C(=C/c1ccc2c(c1)OCO2)C(=O)NCc1ccccc1	12	2	-4	-2	i	-2	/
Cc1nc2c(C(=O)N3CCN(c4ccccn4)CC3)cnn2c(C)c1Cc1cccc(Cl)c1	-12	3	2	-4	+	-3	i
CCn1nc(NC(=O)c2ccco2)c2cc3ccccc3nc21	-10	-18	-14	0	/	-3	/
O=C1c2cccc3cccc(c23)C(=O)N1CC1CCN(CC(O)COc2ccc3ccccc3c2)CC1 (stereo unspecified)	-27	-1	4	/	i	/	/
CNc1cncc(C(=O)O)c1	6	7	-7	-2	+	-3	/
